Test results as given in ChEMBL document CHEMBL3112486, “Novel class of benzoic acid ester derivatives as potent PDE4 inhibitors for inhaled administration in the treatment of respiratory diseases” (J Med Chem, 2014).

Experiments:
Phosphodiesterase 4 [1] = target: T1, Phosphodiesterase 4 (Homo sapiens, UniProt P27815+Q08499+Q07343+Q08493); assay: Inhibition of PDE4 isolated from human U937 cells assessed as […] by LANCE assay; assay type: cell-free; conditions: u-937
Phosphodiesterase 4 [2] = target: T1, Phosphodiesterase 4; assay: Inhibition of PDE4 activity in human PBMC assessed as inhibition of LPS-induced TNFalpha release after 18 hrs by ELISA
How it was run: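 Human PBMCs plated at 10^5 cells/well in RPMI 1640 without phenol red plus 10% FBS, at 37 °C, 5% CO2. Compound added at 10^-15 to 10^-6 M (final DMSO 0.2%), with E. coli LPS at 3 ng/mL final, for 18 h. TNFα in supernatant measured by paired-antibody ELISA. IC50 from four-parameter logistic nonlinear regression, reported with 95% confidence intervals.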

`COc1cc(NS(C)(=O)=O)ccc1C(=O)O[C@@H](Cc1c(Cl)c[n+]([O-])cc1Cl)c1ccc(OC(F)F)c(OCC2CC2)c1` gave an IC50 (Phosphodiesterase 4 [1]) of 0.06 nM and an IC50 (Phosphodiesterase 4 [2]) of 0.43 nM.
`O=C(O[C@@H](Cc1c(Cl)c[n+]([O-])cc1Cl)c1ccc(OC(F)F)c(OCC2CC2)c1)c1ccc(C(F)(F)F)cc1` gave an IC50 (Phosphodiesterase 4 [1]) of 0.2 nM and an IC50 (Phosphodiesterase 4 [2]) of 21 nM.
`O=C(OC(Cc1c(Cl)cncc1Cl)c1ccc(OC(F)F)c(OCC2CC2)c1)c1ccccc1` (racemic) was tested, and the IC50 (Phosphodiesterase 4 [1]) was 1.14 nM.
`COc1ccc(C(=O)O[C@@H](Cc2c(Cl)c[n+]([O-])cc2Cl)c2ccc(OC(F)F)c(OCC3CC3)c2)cc1O` gave an IC50 (Phosphodiesterase 4 [1]) of 0.08 nM and an IC50 (Phosphodiesterase 4 [2]) of 0.75 nM.
With `COc1ccc(C(=O)O[C@@H](Cc2c(Cl)c[n+]([O-])cc2Cl)c2ccc(OC(F)F)c(OCC3CC3)c2)cc1OC(C)=O` the IC50 (Phosphodiesterase 4 [1]) was 0.05 nM and the IC50 (Phosphodiesterase 4 [2]) was 0.96 nM.
With `O=C(O[C@@H](Cc1c(Cl)c[n+]([O-])cc1Cl)c1ccc(OC(F)F)c(OCC2CC2)c1)c1ccc(CO)c(OCC2CC2)c1` the IC50 (Phosphodiesterase 4 [1]) was 0.08 nM and the IC50 (Phosphodiesterase 4 [2]) was 0.69 nM.
In the case of `CNS(=O)(=O)c1cc(C(=O)O[C@@H](Cc2c(Cl)c[n+]([O-])cc2Cl)c2ccc(OC(F)F)c(OCC3CC3)c2)ccc1OC`, the IC50 (Phosphodiesterase 4 [1]) was 0.03 nM and the IC50 (Phosphodiesterase 4 [2]) was 0.25 nM.
For `CS(=O)(=O)Nc1cccc(C(=O)O[C@@H](Cc2c(Cl)c[n+]([O-])cc2Cl)c2ccc(OC(F)F)c(OCC3CC3)c2)c1OCC1CC1`, the IC50 (Phosphodiesterase 4 [1]) was 0.18 nM and the IC50 (Phosphodiesterase 4 [2]) was 1.31 nM.
`COc1ccc(C(=O)O[C@@H](Cc2c(Cl)c[n+]([O-])cc2Cl)c2ccc(OC(F)F)c(OCC3CC3)c2)cc1Oc1ccccc1` showed an IC50 (Phosphodiesterase 4 [1]) of 0.21 nM and an IC50 (Phosphodiesterase 4 [2]) of 1.36 nM.
With `COc1cc(NS(C)(=O)=O)cc(C(=O)O[C@@H](Cc2c(Cl)c[n+]([O-])cc2Cl)c2ccc(OC(F)F)c(OCC3CC3)c2)c1` the IC50 (Phosphodiesterase 4 [1]) was 0.17 nM and the IC50 (Phosphodiesterase 4 [2]) was 0.13 nM.
`CS(=O)(=O)Nc1ccc(C(=O)O[C@@H](Cc2c(Cl)c[n+]([O-])cc2Cl)c2ccc(OC(F)F)c(OCC3CC3)c2)c(OCC2CC2)c1` was tested, and the IC50 (Phosphodiesterase 4 [1]) was 0.26 nM and the IC50 (Phosphodiesterase 4 [2]) was 1.96 nM.
`CS(=O)(=O)Nc1ccc(C(=O)O[C@@H](Cc2c(Cl)c[n+]([O-])cc2Cl)c2ccc(OC(F)F)c(OCC3CC3)c2)cc1CO` was tested, and the IC50 (Phosphodiesterase 4 [1]) was 0.03 nM and the IC50 (Phosphodiesterase 4 [2]) was 1.05 nM.
With `O=C(O[C@H](Cc1c(Cl)cncc1Cl)c1ccc(OC(F)F)c(OCC2CC2)c1)c1ccc(OC(F)F)c(OCC2CC2)c1` the IC50 (Phosphodiesterase 4 [1]) was 44 nM.
In the case of `COc1ccc(C(=O)O[C@@H](Cc2c(Cl)c[n+]([O-])cc2Cl)c2ccc(OC(F)F)c(OCC3CC3)c2)cc1S(=O)(=O)N(C)C`, the IC50 (Phosphodiesterase 4 [1]) was 0.03 nM and the IC50 (Phosphodiesterase 4 [2]) was 1.85 nM.
`O=C(O[C@@H](Cc1c(Cl)c[n+]([O-])cc1Cl)c1ccc(OC(F)F)c(OCC2CC2)c1)c1ccc(NS(=O)(=O)C2CC2)c(OCC2CC2)c1` gave an IC50 (Phosphodiesterase 4 [1]) of 0.15 nM and an IC50 (Phosphodiesterase 4 [2]) of 0.34 nM.
`[O-][n+]1cc(Cl)c(C[C@H](O)c2ccc(OC(F)F)c(OCC3CC3)c2)c(Cl)c1` gave an IC50 (Phosphodiesterase 4 [1]) of 9.44 nM and an IC50 (Phosphodiesterase 4 [2]) of 479 nM.
Work on `CS(=O)(=O)Nc1cc(C(=O)O[C@@H](Cc2c(Cl)c[n+]([O-])cc2Cl)c2ccc(OC(F)F)c(OCC3CC3)c2)ccc1OCc1ccccc1` yielded an IC50 (Phosphodiesterase 4 [1]) of 0.32 nM and an IC50 (Phosphodiesterase 4 [2]) of 0.53 nM.
`O=C(O[C@@H](Cc1c(Cl)c[n+]([O-])cc1Cl)c1ccc(OC(F)F)c(OCC2CC2)c1)c1ccc([N+](=O)[O-])c(OCC2CC2)c1` was tested, and the IC50 (Phosphodiesterase 4 [1]) was 0.21 nM and the IC50 (Phosphodiesterase 4 [2]) was 0.69 nM.
Work on `CC(=O)Nc1ccc(C(=O)O[C@@H](Cc2c(Cl)c[n+]([O-])cc2Cl)c2ccc(OC(F)F)c(OCC3CC3)c2)cc1OCC1CC1` yielded an IC50 (Phosphodiesterase 4 [1]) of 0.24 nM and an IC50 (Phosphodiesterase 4 [2]) of 0.21 nM.
With `Nc1ccc(C(=O)O[C@@H](Cc2c(Cl)c[n+]([O-])cc2Cl)c2ccc(OC(F)F)c(OCC3CC3)c2)cc1OCC1CC1` the IC50 (Phosphodiesterase 4 [1]) was 0.09 nM and the IC50 (Phosphodiesterase 4 [2]) was 0.11 nM.
With `COc1ccc(C(=O)O[C@@H](Cc2c(Cl)c[n+]([O-])cc2Cl)c2ccc(OC(F)F)c(OCC3CC3)c2)cc1` the IC50 (Phosphodiesterase 4 [1]) was 0.14 nM and the IC50 (Phosphodiesterase 4 [2]) was 0.47 nM.
Compound `O=C(O[C@@H](Cc1c(Cl)c[n+]([O-])cc1Cl)c1ccc(OC(F)F)c(OCC2CC2)c1)c1ccccc1` has an IC50 (Phosphodiesterase 4 [1]) of 0.072 nM and an IC50 (Phosphodiesterase 4 [2]) of 1.71 nM.
`COc1ccc(C(=O)O[C@@H](Cc2c(Cl)c[n+]([O-])cc2Cl)c2ccc(OC(F)F)c(OCC3CC3)c2)c(NS(C)(=O)=O)c1` was tested, and the IC50 (Phosphodiesterase 4 [1]) was 0.73 nM and the IC50 (Phosphodiesterase 4 [2]) was > 60 nM.
With `CC(=O)OC(Cc1c(Cl)cncc1Cl)c1ccc(OC(F)F)c(OCC2CC2)c1` (racemic) the IC50 (Phosphodiesterase 4 [1]) was 4.09 nM.
Work on `O=C(O/C(=C\c1c(Cl)cncc1Cl)c1ccc(OC(F)F)c(OCC2CC2)c1)c1ccc(OC(F)F)c(OCC2CC2)c1` yielded an IC50 (Phosphodiesterase 4 [1]) of 1.18 nM.
`COc1cccc(NS(C)(=O)=O)c1C(=O)O[C@@H](Cc1c(Cl)c[n+]([O-])cc1Cl)c1ccc(OC(F)F)c(OCC2CC2)c1` was tested, and the IC50 (Phosphodiesterase 4 [1]) was 6.83 nM and the IC50 (Phosphodiesterase 4 [2]) was > 60 nM.
For `O=C(CCCc1ccccc1)OC(Cc1c(Cl)cncc1Cl)c1ccc(OC(F)F)c(OCC2CC2)c1` (racemic), the IC50 (Phosphodiesterase 4 [1]) was 1.34 nM.
In the case of `CS(=O)(=O)Nc1ccc(OCC2CC2)c(C(=O)O[C@@H](Cc2c(Cl)c[n+]([O-])cc2Cl)c2ccc(OC(F)F)c(OCC3CC3)c2)c1`, the IC50 (Phosphodiesterase 4 [1]) was 0.4 nM and the IC50 (Phosphodiesterase 4 [2]) was 4.9 nM.
`O=C(O[C@@H](Cc1c(Cl)c[n+]([O-])cc1Cl)c1ccc(OC(F)F)c(OCC2CC2)c1)c1ccc(OC(F)F)c(OCC2CC2)c1` gave an IC50 (Phosphodiesterase 4 [1]) of 0.22 nM and an IC50 (Phosphodiesterase 4 [2]) of 1.1 nM.
`O=C(Cc1ccccc1)OC(Cc1c(Cl)cncc1Cl)c1ccc(OC(F)F)c(OCC2CC2)c1` (racemic) gave an IC50 (Phosphodiesterase 4 [1]) of 1.06 nM.
`Cc1cc(C(=O)O[C@@H](Cc2c(Cl)c[n+]([O-])cc2Cl)c2ccc(OC(F)F)c(OCC3CC3)c2)ccc1NS(C)(=O)=O` gave an IC50 (Phosphodiesterase 4 [1]) of 0.05 nM and an IC50 (Phosphodiesterase 4 [2]) of 0.41 nM.
With `O=C(O[C@H](Cc1c(Cl)c[n+]([O-])cc1Cl)c1ccc(OC(F)F)c(OCC2CC2)c1)c1ccc(OC(F)F)c(OCC2CC2)c1` the IC50 (Phosphodiesterase 4 [1]) was 2.43 nM.
`N#Cc1ccc(C(=O)O[C@@H](Cc2c(Cl)c[n+]([O-])cc2Cl)c2ccc(OC(F)F)c(OCC3CC3)c2)cc1` showed an IC50 (Phosphodiesterase 4 [1]) of 0.41 nM and an IC50 (Phosphodiesterase 4 [2]) of 2.1 nM.
`COc1ccc(C(=O)O[C@@H](Cc2c(Cl)c[n+]([O-])cc2Cl)c2ccc(OC(F)F)c(OCC3CC3)c2)cc1NC(C)=O` showed an IC50 (Phosphodiesterase 4 [1]) of 0.08 nM and an IC50 (Phosphodiesterase 4 [2]) of 0.67 nM.
Work on `COc1ccc(C(=O)O[C@@H](Cc2c(Cl)c[n+]([O-])cc2Cl)c2ccc(OC(F)F)c(OCC3CC3)c2)cc1NS(C)(=O)=O` yielded an IC50 (Phosphodiesterase 4 [1]) of 0.04 nM and an IC50 (Phosphodiesterase 4 [2]) of 0.06 nM.
For `CS(=O)(=O)Nc1cc(OCC2CC2)cc(C(=O)O[C@@H](Cc2c(Cl)c[n+]([O-])cc2Cl)c2ccc(OC(F)F)c(OCC3CC3)c2)c1`, the IC50 (Phosphodiesterase 4 [1]) was 0.06 nM and the IC50 (Phosphodiesterase 4 [2]) was 0.92 nM.
`COc1ccc(NS(C)(=O)=O)c(C(=O)O[C@@H](Cc2c(Cl)c[n+]([O-])cc2Cl)c2ccc(OC(F)F)c(OCC3CC3)c2)c1` was tested, and the IC50 (Phosphodiesterase 4 [1]) was 0.4 nM and the IC50 (Phosphodiesterase 4 [2]) was > 60 nM.
`O=C(O[C@@H](Cc1c(Cl)cncc1Cl)c1ccc(OC(F)F)c(OCC2CC2)c1)c1ccc(OC(F)F)c(OCC2CC2)c1` was tested, and the IC50 (Phosphodiesterase 4 [1]) was 1.9 nM.
In the case of `CN(C)c1ccc(C(=O)O[C@@H](Cc2c(Cl)c[n+]([O-])cc2Cl)c2ccc(OC(F)F)c(OCC3CC3)c2)cc1OCC1CC1`, the IC50 (Phosphodiesterase 4 [1]) was 0.31 nM and the IC50 (Phosphodiesterase 4 [2]) was 0.63 nM.
With `COc1ccc(C(=O)O[C@@H](Cc2c(Cl)c[n+]([O-])cc2Cl)c2ccc(OC(F)F)c(OCC3CC3)c2)cc1OC` the IC50 (Phosphodiesterase 4 [1]) was 0.07 nM and the IC50 (Phosphodiesterase 4 [2]) was 0.12 nM.
Compound `CCCC(=O)OC(Cc1c(Cl)cncc1Cl)c1ccc(OC(F)F)c(OCC2CC2)c1` (racemic) has an IC50 (Phosphodiesterase 4 [1]) of 1.74 nM.
